Our source for the IC50 values is BindingDB's records for doi:10.1021/jm00027a001 (Telios Pharmaceuticals, 1994).

The target in test [1] is Integrin alpha-IIb/beta-3 (Homo sapiens, UniProt P05106+P08514). As to the kind of experiment: Binding affinity against integrin alpha 2b-beta 3 in enzyme linked immunosorbent assay (ELISA). In short, it runs like this: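 Purified human platelet αIIbβ3 (from outdated platelets, octyl glucoside extract) in TBS with 20 mM octyl glucoside, 2 mM MgCl2 and 2 mM CaCl2 binds to plate-coated human fibrinogen (10 µg/mL in TBS) with 10-fold serial peptide dilutions for 3 h at room temperature. Bound receptor is detected with rabbit anti-αIIbβ3, then HRP anti-rabbit IgG, with o-phenylenediamine/H2O2 at pH 5.0. IC50 is reported.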
Sequence of Integrin alpha-IIb/beta-3 (P05106 27-788 limits assumed): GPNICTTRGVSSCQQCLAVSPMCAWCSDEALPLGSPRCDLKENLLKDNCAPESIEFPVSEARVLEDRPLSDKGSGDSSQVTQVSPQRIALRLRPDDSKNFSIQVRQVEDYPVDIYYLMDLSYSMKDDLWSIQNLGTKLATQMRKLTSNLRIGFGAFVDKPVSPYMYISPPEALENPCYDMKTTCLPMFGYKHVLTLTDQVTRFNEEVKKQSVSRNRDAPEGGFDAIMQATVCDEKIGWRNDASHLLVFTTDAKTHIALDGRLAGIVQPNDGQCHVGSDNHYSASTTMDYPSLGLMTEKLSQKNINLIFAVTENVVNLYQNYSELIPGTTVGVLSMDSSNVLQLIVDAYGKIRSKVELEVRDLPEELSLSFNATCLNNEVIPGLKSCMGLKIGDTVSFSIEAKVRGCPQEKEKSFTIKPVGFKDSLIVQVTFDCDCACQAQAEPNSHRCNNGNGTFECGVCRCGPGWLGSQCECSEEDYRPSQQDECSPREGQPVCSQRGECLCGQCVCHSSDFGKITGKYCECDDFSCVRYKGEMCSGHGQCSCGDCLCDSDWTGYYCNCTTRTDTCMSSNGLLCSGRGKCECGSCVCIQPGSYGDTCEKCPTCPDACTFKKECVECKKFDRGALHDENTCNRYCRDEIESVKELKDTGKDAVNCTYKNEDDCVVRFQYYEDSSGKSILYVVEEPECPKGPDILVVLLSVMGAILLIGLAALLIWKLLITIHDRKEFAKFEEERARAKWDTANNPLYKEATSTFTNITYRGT
Sequence of Integrin alpha-IIb/beta-3 (P08514 32-887 limits assumed): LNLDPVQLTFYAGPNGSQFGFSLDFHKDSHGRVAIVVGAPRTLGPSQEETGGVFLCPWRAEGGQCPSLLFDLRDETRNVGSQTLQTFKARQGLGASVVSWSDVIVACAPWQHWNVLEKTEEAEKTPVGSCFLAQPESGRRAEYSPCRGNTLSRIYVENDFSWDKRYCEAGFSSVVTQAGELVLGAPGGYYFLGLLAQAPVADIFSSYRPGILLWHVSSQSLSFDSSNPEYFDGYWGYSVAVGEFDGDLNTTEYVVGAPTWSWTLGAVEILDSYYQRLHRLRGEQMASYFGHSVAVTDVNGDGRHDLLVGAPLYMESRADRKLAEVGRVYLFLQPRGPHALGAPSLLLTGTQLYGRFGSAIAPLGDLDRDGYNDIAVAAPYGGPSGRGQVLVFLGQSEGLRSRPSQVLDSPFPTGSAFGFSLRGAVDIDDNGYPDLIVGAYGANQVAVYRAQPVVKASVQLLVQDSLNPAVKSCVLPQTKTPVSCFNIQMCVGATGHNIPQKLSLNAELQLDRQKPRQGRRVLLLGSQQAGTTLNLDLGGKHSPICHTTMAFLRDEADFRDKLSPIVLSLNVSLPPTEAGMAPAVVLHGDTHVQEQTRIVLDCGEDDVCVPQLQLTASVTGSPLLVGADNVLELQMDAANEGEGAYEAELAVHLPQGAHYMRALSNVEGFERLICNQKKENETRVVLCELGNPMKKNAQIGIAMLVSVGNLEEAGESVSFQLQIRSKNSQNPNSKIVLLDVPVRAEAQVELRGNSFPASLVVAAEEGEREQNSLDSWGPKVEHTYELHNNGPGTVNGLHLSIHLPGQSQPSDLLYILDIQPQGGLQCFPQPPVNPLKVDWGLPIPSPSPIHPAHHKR
Sequence of Integrin alpha-IIb/beta-3 (P08514 891-1039 limits assumed): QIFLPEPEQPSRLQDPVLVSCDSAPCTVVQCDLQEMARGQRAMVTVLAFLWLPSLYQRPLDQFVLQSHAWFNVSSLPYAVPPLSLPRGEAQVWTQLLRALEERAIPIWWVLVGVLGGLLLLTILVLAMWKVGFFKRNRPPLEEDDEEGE
Background: ELISA stands for enzyme-linked immunosorbent assay.

A further test deals with Integrin alpha-5/beta-1 (Homo sapiens, UniProt P05556+P08648). As to the kind of experiment: Binding affinity against integrin alpha5-beta1 in enzyme linked immunosorbent assay (ELISA).
A further test has as its target Integrin alpha-V/beta-5 (Homo sapiens, UniProt P06756+P18084). As to the kind of experiment: Binding affinity against integrin alpha V-beta5 in enzyme linked immunosorbent assay (ELISA). In short, it runs like this: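 It is added to wells coated with human vitronectin in 0.1 M carbonate, pH 9.6, with 10-fold serial peptide dilutions for 3 h at room temperature. Detection uses rabbit anti-VnR, HRP anti-rabbit IgG and o-phenylenediamine/H2O2.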

*1 amine or outer side, *2 acyl side, *3 side chain or, on linkers, in order; H or OH if unused. Where a SMILES comes first, the peptide text is derived from it. Bridges are numbered along the chain shown (N, C = ends). X2 = N[C@H](C(=O)[*:1])C1(S[*:2])CCCCC1

Sequence of Integrin alpha-V/beta-5 (P06756 31-889 limits assumed): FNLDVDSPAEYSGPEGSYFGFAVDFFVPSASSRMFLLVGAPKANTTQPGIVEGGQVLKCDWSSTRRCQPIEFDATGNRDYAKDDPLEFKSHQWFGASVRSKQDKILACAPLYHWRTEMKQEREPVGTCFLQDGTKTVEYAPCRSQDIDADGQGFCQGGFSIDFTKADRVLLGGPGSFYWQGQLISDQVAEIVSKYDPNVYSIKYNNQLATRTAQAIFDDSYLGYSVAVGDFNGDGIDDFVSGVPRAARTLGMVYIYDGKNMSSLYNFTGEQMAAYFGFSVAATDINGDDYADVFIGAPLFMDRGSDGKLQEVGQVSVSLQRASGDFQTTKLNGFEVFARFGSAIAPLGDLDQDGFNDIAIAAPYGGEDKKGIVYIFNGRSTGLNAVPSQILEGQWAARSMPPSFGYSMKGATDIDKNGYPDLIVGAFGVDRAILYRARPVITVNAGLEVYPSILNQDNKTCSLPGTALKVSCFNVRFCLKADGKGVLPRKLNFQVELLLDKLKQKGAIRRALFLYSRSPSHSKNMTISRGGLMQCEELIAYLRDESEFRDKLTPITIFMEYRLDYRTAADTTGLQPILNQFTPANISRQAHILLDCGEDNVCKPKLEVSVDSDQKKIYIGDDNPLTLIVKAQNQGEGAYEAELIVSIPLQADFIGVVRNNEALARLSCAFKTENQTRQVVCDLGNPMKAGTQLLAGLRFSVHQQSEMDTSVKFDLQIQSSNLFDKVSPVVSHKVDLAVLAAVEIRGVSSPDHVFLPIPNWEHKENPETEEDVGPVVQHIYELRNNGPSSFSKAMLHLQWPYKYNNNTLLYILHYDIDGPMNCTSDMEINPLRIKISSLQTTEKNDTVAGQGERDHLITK
Sequence of Integrin alpha-V/beta-5 (P06756 891-1048 limits assumed): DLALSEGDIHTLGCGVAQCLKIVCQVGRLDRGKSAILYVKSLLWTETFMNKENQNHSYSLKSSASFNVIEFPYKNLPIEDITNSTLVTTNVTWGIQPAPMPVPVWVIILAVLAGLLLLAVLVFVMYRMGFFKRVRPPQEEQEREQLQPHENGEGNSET
Sequence of Integrin alpha-V/beta-5 (P18084 24-799 limits assumed): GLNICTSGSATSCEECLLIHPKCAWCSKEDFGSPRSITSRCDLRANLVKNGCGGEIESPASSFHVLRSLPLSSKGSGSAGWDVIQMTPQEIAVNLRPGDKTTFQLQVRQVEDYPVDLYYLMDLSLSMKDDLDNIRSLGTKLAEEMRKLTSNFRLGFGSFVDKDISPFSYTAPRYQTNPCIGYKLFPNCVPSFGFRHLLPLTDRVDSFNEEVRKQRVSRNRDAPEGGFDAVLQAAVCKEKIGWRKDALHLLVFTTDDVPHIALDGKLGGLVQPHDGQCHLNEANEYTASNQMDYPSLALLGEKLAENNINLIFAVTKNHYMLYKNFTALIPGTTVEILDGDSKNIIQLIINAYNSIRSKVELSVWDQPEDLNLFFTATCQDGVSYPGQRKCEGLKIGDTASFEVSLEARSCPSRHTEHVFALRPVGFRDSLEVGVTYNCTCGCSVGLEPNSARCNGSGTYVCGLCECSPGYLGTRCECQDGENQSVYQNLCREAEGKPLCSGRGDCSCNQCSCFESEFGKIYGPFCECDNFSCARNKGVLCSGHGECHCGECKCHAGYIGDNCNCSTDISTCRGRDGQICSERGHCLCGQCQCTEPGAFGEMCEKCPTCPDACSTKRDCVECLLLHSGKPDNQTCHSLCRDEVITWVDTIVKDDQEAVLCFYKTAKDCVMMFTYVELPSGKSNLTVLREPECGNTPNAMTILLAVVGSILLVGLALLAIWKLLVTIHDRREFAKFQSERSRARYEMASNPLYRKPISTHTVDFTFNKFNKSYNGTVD

As to `COc1ccc(C[C@@H]2NC(=O)[C@H](CC(=O)O)NC(=O)CNC(=O)[C@H](CCCN=C(N)N)NC(=O)[C@H](Cc3c[nH]cn3)NC(=O)[C@H](CCCN=C(N)N)NC(=O)[C@@H](N)CCC/N=C(/N)NC(=O)[C@@H](N)C3(CCCCC3)SSC[C@@H](C(=O)N[C@@H](CCCN=C(N)N)C(=O)O)NC(=O)[C@H](CCCN=C(N)N)NC2=O)cc1` [R(Pmc)-G-H-R-G-D-(Y-OMe)-R-C-R] (H-RRHRGDY(Me)RCR-OH; linker 1-9 via X2), the IC50 (in test [1]; at Integrin alpha-5/beta-1) was 6.2 µM throughout.
Turning to `COc1ccc(C[C@@H]2NC(=O)[C@H](CC(=O)O)NC(=O)CNC(=O)[C@H](CCCN=C(N)N)NC(=O)[C@H](Cc3c[nH]cn3)NC(=O)[C@H](CC(N)=O)NC(=O)[C@@H](N)CCC/N=C(/N)NC(=O)[C@@H](N)C3(CCCCC3)SSC[C@@H](C(=O)N[C@@H](CCCN=C(N)N)C(=O)O)NC(=O)[C@H](CCCN=C(N)N)NC2=O)cc1` [R(Pmc)-N-H-R-G-D-(Y-OMe)-R-C-R] (H-RNHRGDY(Me)RCR-OH; linker 1-9 via X2), the IC50 (in test [1]; at Integrin alpha-V/beta-5) was 4.7 µM in each case.

As a reminder, the IC50 is the point on the concentration scale where inhibition reaches its midpoint.
